Source: ChEMBL document CHEMBL2163251, “Synthesis and pharmacological evaluation of indolinone derivatives as novel ghrelin receptor antagonists” (Bioorg Med Chem, 2012)
Calls of active or inactive are those of the source. No cut-off for these calls is given here.

Key:
[1] = molecular target: T1, Growth hormone secretagogue receptor type 1 (Homo sapiens, UniProt Q92847); experiment: Antagonist activity at human GHSR1 expressed in CHO-CREluc cells after 4 hrs by Luciferase reporter assay; format: functional, cell-based
Outline: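 hGHSR1a stably cloned into CHO line carrying CRE-luciferase reporter (six CRE upstream of firefly luciferase). Cells plated in MEM with 10% dialysed FBS. Stimulation medium held 0.1 µM forskolin and 3 nM human ghrelin. Luciferase read by photon counting.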

[2] = molecular target: T1, Growth hormone secretagogue receptor type 1; experiment: Displacement of [125I]-ghrelin from human GHSR1 expressed in CHO-CREluc cells after 1 hr by scintillation counting; format: cell-based
Outline: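 Crude membranes from CHO-CREluc-hGHSR1a cells were homogenized in TM buffer (10 mM Tris-HCl pH 7.4, 10 mM MgCl2) and spun at 40,000g. Incubated 1 h in TM buffer with 0.25% BSA and 10% dialysed FBS, 0.25 nM [125I] human ghrelin and increasing compound concentrations. Harvested on PEI-pretreated GF/B filters and washed with cold buffer. Bound radioactivity counted by scintillation.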

Mus musculus = experiment: Effect of glucose tolerance in fasted C57/BL6N mouse assessed as inhibition of glucose excursion at 30 mg/kg, po measured after 20 to 120 mins by IPGTT

T1 sequence (Q92847 whole entry): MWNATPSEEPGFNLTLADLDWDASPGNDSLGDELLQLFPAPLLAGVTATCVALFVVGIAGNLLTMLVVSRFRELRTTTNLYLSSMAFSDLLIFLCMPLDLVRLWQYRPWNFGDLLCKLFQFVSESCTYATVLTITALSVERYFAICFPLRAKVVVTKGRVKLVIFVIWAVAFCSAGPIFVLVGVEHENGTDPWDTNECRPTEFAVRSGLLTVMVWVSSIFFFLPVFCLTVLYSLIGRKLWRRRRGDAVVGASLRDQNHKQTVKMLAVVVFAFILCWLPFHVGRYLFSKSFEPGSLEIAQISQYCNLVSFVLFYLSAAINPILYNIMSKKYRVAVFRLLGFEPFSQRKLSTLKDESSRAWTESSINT

SMILES	IC50 [1]	Ki [2]	inhibition (Mus musculus)
CN(C)[C@@H]1CCN(CC(=O)NC2(c3ccc(Cl)c(Cl)c3)C(=O)Nc3cc(Cl)cc(Cl)c32)C1 (some centres not stated)	25 nM	–	–
CN(C)[C@H]1CCN(CC(=O)NC2(c3ccc(Cl)c(Cl)c3)C(=O)Nc3cc(Cl)cc(Cl)c32)C1 (some centres not stated)	110 nM	–	–
CCC1=C(C)CN(C(=O)NCCc2ccc(S(=O)(=O)NC(=O)N[C@H]3CC[C@H](C)CC3)cc2)C1=O	–	–	Active
Cc1cc2c(cc1Cl)NC(=O)C2(NC(=O)CN1CCNCC1)c1ccc(Cl)cc1 (racemic)	> 10000 nM	–	–
Cc1cc2c(cc1Cl)NC(=O)C2(NC(=O)CN1CCN(Cc2ccccc2)CC1)c1ccc(Cl)cc1 (racemic)	> 10000 nM	–	–
Cc1cc2c(cc1Cl)NC(=O)C2(NC(=O)CN1CCN(c2ccncc2)CC1)c1ccc(Cl)cc1 (racemic)	> 10000 nM	–	–
CN(C)CCN(C)CC(=O)NC1(c2ccc(Cl)cc2)C(=O)Nc2cc(Cl)c(Cl)cc21 (racemic)	> 10000 nM	–	–
CC1CCN(CC(=O)NC2(c3ccc(Cl)cc3)C(=O)Nc3cc(Cl)c(Cl)cc32)CC1 (racemic)	2540 nM	–	–

Further lines, with some results ahead:

IC50 [1]	Ki [2]	SMILES	inhibition (Mus musculus)
47 nM	249 nM	CN1CCN(CC(=O)N[C@]2(c3ccc(Cl)cc3)C(=O)Nc3cc(Cl)c(Cl)cc32)CC1	–
1160 nM	–	Cc1ccc2c(c1Cl)C(NC(=O)CN1CCN(C)CC1)(c1ccc(Cl)cc1)C(=O)N2 (racemic)	–
213 nM	392 nM	Cc1cc2c(cc1Cl)NC(=O)C2(NC(=O)CN1CCN(C)CC1)c1ccc(Cl)cc1 (racemic)	–
1180 nM	–	Cc1cc2c(cc1Cl)NC(=O)C2(NC(=O)CN1CCN(C)CC1)c1cccc(Cl)c1 (racemic)	–
> 10000 nM	–	Cc1cc2c(cc1Cl)NC(=O)C2(NC(=O)CN1CCN(C)CC1)c1ccccc1Cl (racemic)	–
220 nM	> 1000 nM	Cc1cc2c(cc1Cl)NC(=O)C2(NC(=O)CN1CCN(C)CC1)c1ccc(Cl)c(Cl)c1 (racemic)	–
> 10000 nM	–	Cc1cc2c(cc1Cl)NC(=O)C2(NC(=O)CN1CCN(C)CC1)c1ccc(Cl)cc1Cl (racemic)	–
129 nM	286 nM	CCN1CCN(CC(=O)NC2(c3ccc(Cl)cc3)C(=O)Nc3cc(Cl)c(C)cc32)CC1 (racemic)	–
110 nM	202 nM	CCN1CCN(CC(=O)NC2(c3ccc(Cl)cc3)C(=O)Nc3cc(Cl)c(Cl)cc32)CC1 (racemic)	–
